Measurements published in ChEMBL document CHEMBL1122644, “Ring-substituted 1,2-dialkylated 1,2-bis(hydroxyphenyl)ethanes. 2. Synthesis and estrogen receptor binding affinity of 4,4'-, 5,5'-, and 6,6'-disubstituted metahexestrols” (J Med Chem, 1984).
One block for each molecule: values may come before it.

What was measured:
[1] = target: Estrogen receptor (Bos taurus) (UniProt Q9XSB5+P49884); test: Relative binding affinity for calf uterine estrogen receptor is the ratio of molar concentrations of 17-beta-estradiol and compound required to decrease amount of bound [3H]-E2 by 50% X 100.; assay type: protein assay
Procedure, shortened: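 Calf uterine cytosol incubated with [3H]estradiol and competitor at 4 °C for 16 h. Free ligand removed with dextran-coated charcoal, then centrifuged and a supernatant aliquot counted. Six competitor concentrations chosen to span 50% competition on a semilog plot. Molar concentrations of unlabeled estradiol and test compound giving 50% reduction in binding were read from the plot.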

[2] = target: T1, Estrogen receptor (Mus musculus) (UniProt O08537+P19785); test: Anti-estrogenic activity in mouse uterotrophic assay at 0 ug; assay type: functional; parameters: unit not given here
T1 sequence (O08537 whole entry, looked up): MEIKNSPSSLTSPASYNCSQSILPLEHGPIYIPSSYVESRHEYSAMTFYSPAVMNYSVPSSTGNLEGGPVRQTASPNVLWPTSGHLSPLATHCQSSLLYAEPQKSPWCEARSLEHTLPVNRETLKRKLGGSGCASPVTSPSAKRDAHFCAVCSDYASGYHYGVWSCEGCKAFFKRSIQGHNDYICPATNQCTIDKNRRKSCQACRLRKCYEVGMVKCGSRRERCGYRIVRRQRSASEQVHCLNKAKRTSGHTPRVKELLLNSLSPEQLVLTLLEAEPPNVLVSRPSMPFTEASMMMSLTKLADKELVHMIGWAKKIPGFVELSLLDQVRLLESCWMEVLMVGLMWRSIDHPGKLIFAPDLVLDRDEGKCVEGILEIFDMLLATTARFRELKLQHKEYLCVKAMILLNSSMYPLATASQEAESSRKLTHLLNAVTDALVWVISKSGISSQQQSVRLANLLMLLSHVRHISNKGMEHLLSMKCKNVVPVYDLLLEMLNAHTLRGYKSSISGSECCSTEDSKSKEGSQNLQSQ
T1 sequence (P19785 whole entry, looked up): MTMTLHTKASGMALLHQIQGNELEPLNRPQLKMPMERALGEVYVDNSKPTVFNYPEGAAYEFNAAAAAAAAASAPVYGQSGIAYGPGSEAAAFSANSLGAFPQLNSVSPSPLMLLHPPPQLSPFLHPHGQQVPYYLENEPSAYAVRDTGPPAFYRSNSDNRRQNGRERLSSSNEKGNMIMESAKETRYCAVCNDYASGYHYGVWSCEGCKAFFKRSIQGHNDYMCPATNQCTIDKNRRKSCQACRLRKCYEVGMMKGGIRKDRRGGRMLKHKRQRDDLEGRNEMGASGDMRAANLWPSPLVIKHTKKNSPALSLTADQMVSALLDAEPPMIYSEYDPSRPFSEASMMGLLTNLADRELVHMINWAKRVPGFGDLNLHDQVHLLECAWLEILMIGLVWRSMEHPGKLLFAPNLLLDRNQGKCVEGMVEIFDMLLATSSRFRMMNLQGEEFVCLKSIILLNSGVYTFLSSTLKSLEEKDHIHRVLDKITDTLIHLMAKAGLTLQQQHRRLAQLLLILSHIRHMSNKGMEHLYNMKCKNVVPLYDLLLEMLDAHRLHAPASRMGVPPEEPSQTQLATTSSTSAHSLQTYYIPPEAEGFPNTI
Procedure, shortened: (§1)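 Immature female NMRI mice, 20 days old (14.5 ± 1.2 g), randomized into groups of 10. Test compound in olive oil (0.1 mL) given subcutaneously daily for 3 days alongside estrone stimulation. Uteri removed 24 h after last injection, fixed in Bouin's solution, washed, dried and weighed. Readout is inhibition of estrone-stimulated uterine growth.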

[3] = target: T1, Estrogen receptor (Mus musculus); test: Anti-estrogenic activity in mouse uterotrophic assay at 2.5 ug; assay type: functional; procedure, shortened: as §1
[4] = target: T1, Estrogen receptor (Mus musculus); test: Anti-estrogenic activity in mouse uterotrophic assay at 25 ug; assay type: functional; procedure, shortened: as §1
[5] = target: T1, Estrogen receptor (Mus musculus); test: Anti-estrogenic activity in mouse uterotrophic assay at 5 ug; assay type: functional; procedure, shortened: as §1
[6] = target: T1, Estrogen receptor (Mus musculus); test: Anti-estrogenic activity in mouse uterotrophic assay at 50 ug; assay type: functional; procedure, shortened: as §1
[7] = target: T1, Estrogen receptor (Mus musculus); test: Anti-estrogenic activity in mouse uterotrophic assay at 500 ug; assay type: functional; procedure, shortened: as §1
[8] = target: T1, Estrogen receptor (Mus musculus); test: Estrogenic activity in mouse uterotrophic assay at 8 ug; assay type: functional
Procedure, shortened: (§2)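 Uterotrophic test in 20-day-old immature female NMRI mice (14.5 ± 1.2 g), 10 per group. Daily s.c. injections of compound in 0.1 mL olive oil for 3 days. Uteri excised 24 h after final dose, Bouin-fixed, washed, dried and weighed to measure stimulation of uterine growth.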

[9] = target: T1, Estrogen receptor (Mus musculus); test: Estrogenic activity in mouse uterotrophic assay at 80 ug; assay type: functional; procedure, shortened: as §2
[10] = target: T1, Estrogen receptor (Mus musculus); test: Estrogenic activity in mouse uterotrophic assay at 0 ug; assay type: functional; parameters: unit not given here; procedure, shortened: as §2
[11] = target: T1, Estrogen receptor (Mus musculus); test: Estrogenic activity in mouse uterotrophic assay at 0.8 ug; assay type: functional; procedure, shortened: as §2
[12] = target: T1, Estrogen receptor (Mus musculus); test: Estrogenic activity in mouse uterotrophic assay at 24 ug; assay type: functional; procedure, shortened: as §2
[13] = target: T1, Estrogen receptor (Mus musculus); test: Anti-estrogenic activity as inhibition of estrone-stimulated uterine growth in mice at 2.5 mg/kg; assay type: functional, organism-based; parameters: dose 2.5 mg/kg; procedure, shortened: as §1
[14] = target: T1, Estrogen receptor (Mus musculus); test: Estrogenic activity as uterotrophic effect in mice at 800 ug dose; assay type: functional; procedure, shortened: as §2
[15] = target: T1, Estrogen receptor (Mus musculus); test: Anti-estrogenic activity in mouse uterotrophic assay at 1 ug; assay type: functional; parameters: unit not given here; procedure, shortened: as §1
[16] = target: T1, Estrogen receptor (Mus musculus); test: Anti-estrogenic activity in mouse uterotrophic assay at 10 ug; assay type: functional; parameters: unit not given here; procedure, shortened: as §1
[17] = target: T1, Estrogen receptor (Mus musculus); test: Anti-estrogenic activity in mouse uterotrophic assay at 100 ug; assay type: functional; parameters: unit not given here; procedure, shortened: as §1
[18] = target: T1, Estrogen receptor (Mus musculus); test: Estrogenic activity in mouse uterotrophic assay at 1 ug; assay type: functional; procedure, shortened: as §2
[19] = target: T1, Estrogen receptor (Mus musculus); test: Estrogenic activity in mouse uterotrophic assay at 10 ug; assay type: functional; parameters: unit not given here; procedure, shortened: as §2
[20] = target: T1, Estrogen receptor (Mus musculus); test: Estrogenic activity in mouse uterotrophic assay at 100 ug; assay type: functional; parameters: unit not given here; procedure, shortened: as §2
[21] = target: T1, Estrogen receptor (Mus musculus); test: Estrogenic activity in mouse uterotrophic assay at 1000 ug; assay type: functional; parameters: unit not given here; procedure, shortened: as §2
[22] = target: T1, Estrogen receptor (Mus musculus); test: Anti-estrogenic activity as inhibition of estrone-stimulated uterine growth in mice at 10 mg/kg; assay type: functional, organism-based; parameters: dose 10 mg/kg; procedure, shortened: as §1
[23] = target: T1, Estrogen receptor (Mus musculus); test: Anti-estrogenic activity as inhibition of estrone-stimulated uterine growth in mice at 1 mg/kg; assay type: functional, organism-based; parameters: dose 1 mg/kg; procedure, shortened: as §1
[24] = target: T1, Estrogen receptor (Mus musculus); test: Estrogenic activity in mouse uterotrophic assay at 0.1 ug; assay type: functional; procedure, shortened: as §2

Compound: CCOCc1ccc(C(CC)C(CC)c2ccc(COCC)c(O)c2)cc1O (stereo not given)
RBA [1]: < 0.01

Compound: CCC(c1cc(O)cc(O)c1)C(CC)c1cc(O)cc(O)c1 (stereo not given)
RBA [1]: 0.01

Compound: CCC(c1ccc(O)cc1Cl)C(CC)c1ccc(O)cc1Cl (stereo not given)
RBA [1]: 2.2

Compound: CCC(c1ccc(CN(C)C)c(O)c1)C(CC)c1ccc(CN(C)C)c(O)c1 (stereo not given)
RBA [1]: < 0.01

Compound: CCC(c1ccc(C(C)=O)c(O)c1)C(CC)c1ccc(C(C)=O)c(O)c1 (stereo not given)
RBA [1]: < 0.01

Compound: CCC(c1ccc(O)c(CN(C)C)c1)C(CC)c1ccc(O)c(CN(C)C)c1 (stereo not given)
RBA [1]: 0.04

Compound: CCC(c1ccc([N+](=O)[O-])c(O)c1)C(CC)c1ccc([N+](=O)[O-])c(O)c1 (stereo not given)
RBA [1]: 0.02

Compound: CCC(c1ccc(O)c(C(C)=O)c1)C(CC)c1ccc(O)c(C(C)=O)c1 (stereo not given)
RBA [1]: < 0.01

Second part, the molecule after the results:

RBA [1]: 0.07
Compound: CCC(c1ccc(Cl)c(O)c1)C(CC)c1ccc(Cl)c(O)c1 (stereo not given)

RBA [1]: 0.03
Compound: CCC(c1ccc(CO)c(O)c1)C(CC)c1ccc(CO)c(O)c1 (stereo not given)

RBA [1]: 0.03
Compound: CCC(c1ccc(COC)c(O)c1)C(CC)c1ccc(COC)c(O)c1 (stereo not given)

RBA [1]: 0.03
Compound: CCC(c1ccc(Br)c(O)c1)C(CC)c1ccc(Br)c(O)c1 (stereo not given)

RBA [1]: 8.5
Compound: CCC(c1ccc(O)cc1C)C(CC)c1ccc(O)cc1C (stereo not given)

RBA [1]: 0.04
Compound: CCc1ccc(C(CC)C(CC)c2ccc(CC)c(O)c2)cc1O (stereo not given)

RBA [1]: 10
Activity [2]: 12.5
Activity [3]: 29.5
Activity [4]: 28.1
Activity [5]: 23.5
Activity [6]: 28.3
Activity [7]: 30.9
Activity [8]: 14.4
Activity [9]: 30.5
Activity [10]: 10.7
Activity [11]: 11.8
Activity [12]: 18.5
inhibition [13]: 27%
Weight (mg/g) [14]: 30.8%
Compound: CCC(c1cccc(O)c1)C(CC)c1cccc(O)c1 (stereo not given)

RBA [1]: 27
Compound: CC[C@H](c1ccc(O)cc1)[C@@H](CC)c1ccc(O)cc1

RBA [1]: 6.5
Compound: CCC(c1ccc(O)cc1F)C(CC)c1ccc(O)cc1F (stereo not given)

RBA [1]: 0.73
Activity [2]: 14.8
Activity [15]: 34.3
Activity [16]: 39.6
Activity [17]: 41.8
Activity [10]: 13.9
Activity [18]: 21.7
Activity [19]: 45
Activity [20]: 46.2
Activity [21]: 43.5
inhibition [22]: 3%
inhibition [23]: 24%
Activity [24]: 14.3
Compound: CCC(c1ccc(C)c(O)c1)C(CC)c1ccc(C)c(O)c1 (stereo not given)

RBA [1]: 0.55
Compound: CCC(c1ccc(O)c(COC)c1)C(CC)c1ccc(O)c(COC)c1 (stereo not given)

RBA [1]: 16
Compound: CCC(c1ccc(O)c(F)c1)C(CC)c1ccc(O)c(F)c1 (stereo not given)
